pEC50, pIC50: −log10 of the molar value.

The values below come from ChEMBL document CHEMBL1139526, “Synthesis, antiviral activity, and mechanism of drug resistance of D- and L-2',3'-didehydro-2',3'-dideoxy-2'-fluorocarbocyclic nucleosides” (J Med Chem, 2005).

For assay [1], the system named is PBMC. Kind of assay: Effective concentration to inhibit HIV-1 activity in human peripheral blood mononuclear cells. Type of assay: functional, cell-based. The procedure, abridged: (§1)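 HIV-1 LAI was the reference virus. Human PBM cells were infected in bulk for 1 h at 100 TCID50/1 × 10⁷ cells (flask) or 200 TCID50/6 × 10⁵ cells/well. Cells went into 10-fold serial compound dilutions in RPMI-1640 with 16% FBS, DEAE-dextran and IL-2, 5 days at 37 °C. Read-out was supernatant RT activity ([³H]TTP, poly(rA)·oligo(dT)). EC50 was taken by the median effect method.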

Assay [2] has as its system PBMC. The assay can be described thus: Inhibitory concentration was determined against PHA stimulated human peripheral blood mononuclear cells. Type of assay: functional, cell-based. The essentials:
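Uninfected PHA-stimulated PBM cells from healthy HIV/HBV-seronegative donors were isolated by Ficoll-Hypaque and seeded at 5 × 10⁴ cells/well. Cells were incubated 5 days at 37 °C with 10-fold serial dilutions. Read-out was MTT reduction at 570 nm after overnight dye and solubilization. IC50 was taken by median-effect analysis.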

A further assay concerns Vero. The assay can be described thus: Inhibitory concentration against uninfected Vero cells. Format: functional, cell-based. The conditions noted are these: Chlorocebus sabaeus. The essentials:
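Uninfected Vero cells in log phase, 5 × 10³ cells/well, were exposed to 10-fold serial drug dilutions for 3 days at 37 °C. Viability was read by MTT overnight, solubilized, at 570 nm. IC50 came from the median effect method.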

The test system of a further assay is CCRF-CEM. Kind of assay: Inhibitory concentration against CEM cell line. Format: functional, cell-based. The conditions noted are these: Homo sapiens. The essentials:
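CEM T-lymphoblastoid cells in log phase, 2.5 × 10³ cells/well, were exposed to 10-fold serial dilutions for 4 days at 37 °C and 5% CO₂. MTT was added overnight, then solubilized, with absorbance read at 570 nm. IC50 was taken from median-effect analysis.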

For assay [3], the system named is PBMC. The assay can be described thus: In vitro effective concentration against HIV-1 in human peripheral blood mononuclear cells. Format: functional, cell-based. The procedure, abridged: as §1
For assay [4], the system named is PBMC. The assay can be described thus: In vitro effective concentration against HBV in human peripheral blood mononuclear cells. Format: functional, cell-based.
In assay [5] the test system is PBMC. The assay can be described thus: (§2) In vitro effective concentration against […] wild type HIV-1 in human peripheral blood mononuclear cells. Type of assay: functional, cell-based. The essentials:
(§3)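 Molecular clones were used: wild-type HIV-1 xxBru and lamivudine-resistant HIV-1 M184Vpitt. Human PBM cells were infected in bulk for 1 h, then cultured in 10-fold serial compound dilutions with IL-2 for 5 days at 37 °C. Pelleted supernatant virus was assayed for RT activity, 2 h at 37 °C with [³H]TTP. EC50/EC90 came from median-effect analysis. Fold increase is M184V EC50 over xxBRU EC50.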

Assay [6] relates to PBMC. The assay can be described thus: Fold increase in ratio of EC50 against HIV-1 M184V to that of EC50 against HIV-1wild type. Format: functional, Homo sapiens. The procedure, abridged: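 PHA-stimulated human PBM cells infected in bulk for 1 h with the molecular clones HIV-1 xxBru (wild type) or M184Vpitt, then added to 10-fold serial drug dilutions. Cultured 5 days at 37 °C. Supernatant virus was pelleted and its RT activity measured by [3H]TTP incorporation on poly(rA)·oligo(dT). EC50 by the median effect method; fold increase = EC50 M184V / EC50 xxBru.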

The subject of assay [7] is PBMC. The assay is described as §2. Format: functional. The procedure, abridged:
as §3

The subject of assay [8] is PBMC. The assay can be described thus: In vitro effective concentration against Lamivudine resistant HIV-1 mutant M184V in human peripheral blood mononuclear cells. Type of assay: functional.
In assay [9] the test system is PBMC.
In another assay the test system is MT4. The assay can be described thus: In vitro effective concentration against HIV-1 in MT-4 cells. Type of assay: functional, cell-based. The conditions noted are these: Homo sapiens.

As usually defined, the pEC50 is the negative decadic logarithm of the EC50, by convention in mol/L. For orientation: pIC50 means −log10 of the IC50, conventionally taken in molar units. High values mean a low IC50, low ones a high IC50. Compound `Nc1ccn([C@H]2C[C@@H](CO)C=C2F)c(=O)n1` showed a pEC50 in the assay on PBMC [1] of 4.42. Moreover, the pIC50 in the assay with PBMC [2], in the assay on Vero and with CCRF-CEM was less than 4.00 in each case.
For the compound `Nc1ccn([C@@H]2S[C@H](CO)C=C2F)c(=O)n1`, the pEC50 in the assay on PBMC [3] was 5.89.
In turn, `Nc1ccn([C@@H]2C[C@H](CO)C=C2F)c(=O)n1` gave a pEC50 with PBMC [1] of less than 4.00. Also, the pIC50 in the assay with PBMC [2], in the assay with Vero and with CCRF-CEM was less than 4.00 in each case.
`Nc1nc(=O)n([C@H]2C=C(F)[C@@H](CO)S2)cc1F` showed a pEC50 in the assay with PBMC [3] of 6.82.
`Cc1cn([C@H]2C[C@@H](CO)C=C2F)c(=O)[nH]c1=O` showed a pEC50 in the assay on PBMC [1] of less than 4.00. For the same compound, the pIC50 in the assay with PBMC [2], with Vero and in the assay on CCRF-CEM was less than 4.00 in each case.
On to `O=c1ccn([C@@H]2C[C@H](CO)C=C2F)c(=O)[nH]1`, for which the pEC50 with PBMC [1] is less than 4.00. The pIC50 in the assay with PBMC [2], with Vero and in the assay on CCRF-CEM was less than 4.00 throughout.
`Nc1ncnc2c1ncn2[C@@H]1C[C@H](CO)C=C1F`: the pEC50 in the assay with PBMC [1] and with PBMC [3] was 4.14 in each case. Further, the negative-log IC50 (pIC50) with PBMC [2], in the assay with Vero and in the assay with CCRF-CEM was less than 4.00 each time.
Consider `OC[C@H]1C=C(F)[C@@H](n2cnc3c(O)ncnc32)C1`, for which the pEC50 with PBMC [1] is less than 4.00. Besides, the pIC50 in the assay on PBMC [2] is less than 4.00; in the assay on Vero, less than 4.00; in the assay with CCRF-CEM, 4.04.
`O=c1ccn([C@H]2C[C@@H](CO)C=C2F)c(=O)[nH]1` gave a pEC50 with PBMC [1] of less than 4.00. Moreover, the pIC50 in the assay on PBMC [2], with Vero and in the assay on CCRF-CEM was less than 4.00 each time.
With `Nc1nc(O)c2ncn([C@H]3C[C@@H](CO)C=C3F)c2n1`, the pEC50 with PBMC [1] is less than 4.00. For the same compound, the pIC50 in the assay on PBMC [2], in the assay on Vero and in the assay with CCRF-CEM was less than 4.00 each time.
With `Nc1nc(=O)n([C@@H]2O[C@H](CO)C=C2F)cc1F`, the results for the pEC50 in the assay with PBMC [3] and with PBMC [4] were 6.77 and 6.66, respectively.
On to `Nc1nc(O)c2ncn([C@@H]3C[C@H](CO)C=C3F)c2n1`, for which the pEC50 in the assay on PBMC [1] and in the assay on PBMC [3] was 4.42 throughout. Also, the pIC50 in the assay on PBMC [2], in the assay on Vero and in the assay on CCRF-CEM was less than 4.00 throughout.
In the case of `Nc1ncnc2c1ncn2[C@@H]1O[C@H](CO)C=C1F`, the pEC50 in the assay on PBMC [3] was 5.82; with PBMC [4], 5.77.
`Nc1ccn([C@H]2C=C(F)[C@@H](CO)S2)c(=O)n1` gave a negative logarithm of the EC50 (pEC50) in the assay with PBMC [3] of 6.92.
For orientation: EC90 means the point of the concentration-response curve where the effect stands at 90%. The low end stands for an effect from little substance, the high end for a need for much substance. With `Nc1ncnc2c1ncn2[C@H]1C[C@@H](CO)C=C1F`, the pEC50 was 6.11 in the assay on PBMC [1], 6.11 with PBMC [5] and 4.12 in the assay on PBMC [9]. Besides, in the assay on PBMC [6], the Fold increase was 98. The pIC50 in the assay with PBMC [2], in the assay with Vero and in the assay with CCRF-CEM was less than 4.00 each time. Also, the figures for the EC90 in the assay with PBMC [7] and in the assay with PBMC [8] were 8.34 µM and greater than 100 µM, respectively.
`Nc1ccn([C@@H]2O[C@H](CO)C=C2F)c(=O)n1`: the pEC50 with PBMC [3] was 6.29; in the assay with PBMC [4], 6.10.
On to `OC[C@@H]1C=C(F)[C@H](n2cnc3c(O)ncnc32)C1`, for which the pEC50 with PBMC [1] was less than 4.00. Also, the pIC50 in the assay on PBMC [2], with Vero and in the assay on CCRF-CEM was less than 4.00 throughout.
`Cc1cn([C@@H]2C[C@H](CO)C=C2F)c(=O)[nH]c1=O`: the pEC50 in the assay with PBMC [1] is less than 4.00. The pIC50 in the assay on PBMC [2], with Vero and with CCRF-CEM was less than 4.00 throughout.
Consider `Nc1nc(=O)n([C@H]2C=C(F)C(CO)O2)cc1F` (single isomer, unassigned), for which, in the assay with PBMC [3], the pEC50 is 6.09.
On to `Nc1ncnc2c1ncn2[C@H]1C=C(F)C(CO)O1` (single isomer, unassigned), for which the pEC50 in the assay with PBMC [3] is 5.36.
In the assay on MT4, `Nc1nc2c(ncn2[C@H]2C=C[C@@H](CO)C2)c(=O)[nH]1` [CARBOVIR] gave a pIC50 of 5.34. In the assay with PBMC [3], this compound gave a pEC50 of 6.26.
In the assay on PBMC [5], `Nc1ccn([C@@H]2CS[C@H](CO)O2)c(=O)n1` [LAMIVUDINE] gave a pEC50 of 7.57. Moreover, the EC90 in the assay on PBMC [7] worked out at 0.25 µM.
As to `Cc1cn([C@H]2C[C@H](N=[N+]=[N-])[C@@H](CO)O2)c(=O)[nH]c1=O` [ZIDOVUDINE], the pEC50 in the assay on PBMC [1] is 8.74. In the assay with PBMC [2], the pIC50 was less than 4.00.
